Assay outcomes as filed in PubChem.
PKA-R2B activ = activators of PKA-R2B holoenzyme, primary screen, biochemical, fluorescence polarization, Cy5-IP20, human; PKA-R2B holoenzyme dissociation; R2B truncated from residue 108, S112A mutant; 0% DMSO only, 100% 113 µM cGMP; activation, % at 11.4 µM; 340,000 tested, 0.079% active; AID 504700, 2011;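 active means activation above a cutoff set at the mean over all compounds plus 3 SD, cut at about 18% in these data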;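 further: higher means more holoenzyme dissociation and a rise in polarization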
Target sequence (P31323 whole entry, looked up, other chains not shown, the tested form may be a part): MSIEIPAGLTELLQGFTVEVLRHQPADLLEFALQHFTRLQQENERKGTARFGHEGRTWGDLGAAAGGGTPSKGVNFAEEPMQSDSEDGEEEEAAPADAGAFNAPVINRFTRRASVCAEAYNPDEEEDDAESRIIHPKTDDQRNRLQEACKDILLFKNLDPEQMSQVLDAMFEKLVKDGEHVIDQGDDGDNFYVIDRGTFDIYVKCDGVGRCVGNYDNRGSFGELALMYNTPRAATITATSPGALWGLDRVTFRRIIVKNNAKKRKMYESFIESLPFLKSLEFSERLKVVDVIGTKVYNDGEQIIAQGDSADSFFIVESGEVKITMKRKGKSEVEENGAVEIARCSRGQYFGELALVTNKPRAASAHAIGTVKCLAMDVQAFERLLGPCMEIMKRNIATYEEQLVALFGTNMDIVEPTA
TbMetRS inhib = T. brucei MetRS inhibitors, primary screen, biochemical, luminescence; 360,000 tested, 0.4% active; inhibition, % at 11.9 µM; purified T. brucei MetRS, ATP depletion, Kinase-Glo luminescence; methionyl-tRNA synthetase (Trypanosoma brucei brucei);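 active means inhibition above a per-plate cutoff of the control wells' mean inhibition plus 3 SD, cut at about 5.5% in these data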;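 further: 0% = DMSO wells median and 100% = median of wells with control inhibitor compound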
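technique = Kinase-Glo luminescence, ATP depletion format | system = purified MetRS (methionyl-tRNA synthetase) enzyme from Trypanosoma brucei | timing = 15 min preincubation, 2 h reaction, all 25 °C | evaluation = percent inhibition versus plate control medians | dosing = single dose, 11.9 µM final nominal, 0.9% final DMSO | also added = substrates ATP, L-methionine and bulk Escherichia coli tRNA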
H9c2 protect = cardioprotection against H2O2-induced cell death, primary screen, uHTS, H9c2 cells, ATPLite luminescence | H9c2 cardiomyocytes, H2O2 injury protection, 2 h | protection from H2O2 cell death, % at 20 µM | 360,000 tested, 0.63% active | AID 588492, 2011;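 active means compounds giving at least 50% protection of heart cells from peroxide-induced death in the single-dose screen, raw or plate-pattern-corrected value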;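 further: 0% = DMSO wells with peroxide and 100% = DMSO wells without peroxide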
PKA-R1A activ = activators of PKA-R1A holoenzyme, primary screen, biochemical, fluorescence polarization, Cy5-IP20, bovine R1A, mouse PKAc. cAMP-dependent protein kinase type I-alpha regulatory subunit (Bos taurus) + …. activation, % at 11.4 µM. AID 504707, 2011. PKA-R1A dissociation; scaled: DMSO 0%, 113 µM cGMP 100%. 340,000 tested, 0.083% active;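 active means percent activation above the mean of all tested compounds plus 3 SD, cut at about 19% in these data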;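 further: higher means more PKAc released from R1A so a rise in polarization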
Rin1 Abl inh = inhibitors of Rin1-Abl protein binding, primary screen, biochemical, TR-FRET; Tyrosine-protein kinase ABL1 (Homo sapiens) + Ras and Rab interactor 1 (Homo sapiens), …; inhibition, % at 7.35 µM; 360,000 tested, 0.4% active; AID 588664, 2011; in the data active means inhibition above about 5%, passing the limit was not always enough
Tb MetRS conf = T. brucei MetRS inhibitors, confirmation, biochemical, luminescence; shares compounds with TbMetRS inhib; T. brucei MetRS enzyme, luminescence (ATP depletion); inhibition, % at 11.9 µM; 1,400 tested, 93% active; AID 624412, 2012; in the data active means inhibition above about 7%
Jurkat cytotox = Jurkat T cell cytotoxicity, cytotoxicity control for T. brucei MetRS inhibitor project, luminescence, high throughput | shares compounds with TbMetRS inhib | Jurkat cells viability, ATP luminescence | inhibition, % at 8.3 µM | 1,400 tested, 12% active | AID 624413, 2012; in the data active means inhibition above about 15%;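 further: 0% = vehicle and 100% = reference inhibitor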
Tb MetRS inh FP = T. brucei MetRS inhibitors, orthogonal assay for T. brucei MetRS inhibitor project, biochemical, fluorescence polarization | shares compounds with TbMetRS inhib | purified T. brucei MetRS | inhibition, % at 11.9 µM | 1,400 tested, 44% active | AID 651607, 2012; in the data active means inhibition above about 17%;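 further: 0% = vehicle wells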
Active calls of the source: *; nt = no result given; ! = not confirmed by another sample. An excerpt weighted towards active compounds, which were near 1.5% of everything screened.

SMILES | PKA-R2B activ | TbMetRS inhib | H9c2 protect | PKA-R1A activ | Rin1 Abl inh | Tb MetRS conf | Jurkat cytotox | Tb MetRS inh FP
CCOc1ccc(CONS(=O)(=O)c2ccc(NC(C)=O)cc2)cc1Cl | -2 | 42* | -7 | 10 | 0 | 67* | 7 | 57*
CCOC(=O)c1ccc2c(c1)NCc1cccc(OC)c1O2 | -10 | 5.8* | -2 | -5 | 1 | 11* | 11 | 9
COc1cccc(C2c3[nH]c4ccccc4c3C[C@H]3C(=O)N(CCCCCO)CC(=O)N23)c1 (stereo partly specified) | -18 | 10.0* | 11 | -1 | 3 | 21* | 10 | 1
Brc1ccc2[nH]c3nc(SCCN4CCOCC4)nnc3c2c1 | -5 | 16* | -17 | 7 | -4 | 33* | 15*! | 23*!
O=C(NCc1nc2ccccc2[nH]1)C1=C[C@H](c2ccccc2)C[C@H](OCc2ccc(CO)cc2)O1 | -10 | 31* | 4 | -5 | 3 | 75* | 1 | 38*
CC(C)(C)[C@H]1C=C(C(=O)NCc2nc3ccccc3[nH]2)O[C@@H](OCc2ccc(CO)cc2)C1 | -9 | 62* | -1 | 0 | 0 | 87* | 7 | 61*
CN1CC(=O)N2C(c3cccc([N+](=O)[O-])c3)c3[nH]c4ccccc4c3C[C@H]2C1=O (stereo partly specified) | -5 | 78* | 3 | 1 | -1 | 105* | -5 | 91*
COCCCN1CC(=O)N2C(c3cccc(C)c3)c3[nH]c4ccccc4c3C[C@H]2C1=O (stereo partly specified) | -17 | 5 | -1 | -7 | -1 | nt | nt | nt
O=C(NCc1nc2ccccc2[nH]1)C1=C[C@@H](c2ccccc2)C[C@@H](OCc2ccc(CO)cc2)O1 | -9 | 77* | 9 | -7 | -2 | 104* | -4 | 84*
CN(C)CCN=Cc1c(O)n(-c2ccc(S(=O)(=O)N3CCOCC3)cc2)c(=O)c2ccccc12 | -2 | -1 | 3 | -7 | 0 | nt | nt | nt
O=C(NCc1nc2ccccc2[nH]1)C1=C[C@H](c2coc3ccccc3c2=O)C[C@H](OCc2ccc(CO)cc2)O1 | 1 | 24* | 20 | 4 | 2 | 58* | 1 | 32*
COc1cccc(C2c3[nH]c4ccccc4c3C[C@H]3C(=O)N(c4ccccc4C(=O)N4CCCC4C(=O)O)C(=O)N23)c1 (stereo partly specified) | 3 | 6.4* | -2 | -14 | -2 | 16* | -1 | 4
Cc1ccc(C2c3[nH]c4ccccc4c3C[C@H]3C(=O)N(c4ccccc4C(=O)N4CCC[C@@H]4C(=O)O)C(=O)N23)cc1 (stereo partly specified) | -4 | 4 | 6 | -5 | -3 | nt | nt | nt
O=C(NCc1nc2ccccc2[nH]1)C1=C[C@H](c2ccc3c(c2)OCO3)C[C@H](OCc2ccc(CO)cc2)O1 | -1 | 54* | 4 | -2 | 1 | 90* | -5 | 60*
O=S(=O)(Nc1nccs1)c1ccc(NCc2cc(Br)cc(Br)c2O)cc1 | -14 | 36* | -5 | -9 | -3 | 68* | -9 | 24*
CCOC(=O)C(=NC1CCS(=O)(=O)C1)NNc1ccc(Br)cc1 (stereo unspecified) | 0 | 15* | -1 | 4 | 0 | 46* | -5 | 14
O=C1[C@@H]2Cc3c([nH]c4ccccc34)C(c3ccccc3)N2C(=O)CN1C1CC1 (stereo partly specified) | 4 | 0 | 7 | 0 | 2 | nt | nt | nt
COc1ccccc1C(=O)Nn1c(C)nc2ccccc2c1=O | 2 | 0 | 6 | 3 | 0 | nt | nt | nt
O=C(NCc1nc2ccccc2[nH]1)C1=C[C@@H](c2ccc(C(F)(F)F)cc2)C[C@@H](OCc2ccc(CO)cc2)O1 | -1 | 37* | -3 | -1 | -1 | 79* | -1 | 49*
O=C(NCc1ccccc1)C1=C[C@@H](c2ccccc2)C[C@@H](OCc2ccc(CO)cc2)O1 | -1 | 0 | 6 | -15 | 2 | nt | nt | nt
O=C(NNC(=O)c1ccc2nonc2c1)Nc1ccc(Cl)cc1 | nt | 10* | -4 | nt | -1 | 20* | 5 | 8
O=C1[C@@H]2Cc3c([nH]c4ccccc34)C(c3ccc([N+](=O)[O-])cc3)N2C(=O)CN1C1CC1 (stereo partly specified) | -2 | 9.4* | 45 | -6 | 3 | 20* | 9 | 8
CC(=O)Nc1ccc(S(=O)(=O)NNC(=O)COc2ccc(Cl)cc2Cl)cc1 | -9 | 0 | 2 | -14 | -2 | nt | nt | nt
O=C(Nc1ccccn1)C1CCN(C(=O)Nc2ccccc2)CC1 | -1 | 0 | 4 | -8 | 4 | nt | nt | nt
O=C(NCc1ccccc1)C1=C[C@@H](c2ccc3c(c2)OCO3)C[C@@H](OCc2ccc(CO)cc2)O1 | -9 | 0 | 4 | -5 | -1 | nt | nt | nt
Nc1c(C(=O)NCc2ccco2)c2nc3ccccc3nc2n1CCc1ccc(F)cc1 | 0 | 8.4* | 27 | -13 | 15* | 11* | 14 | 10
O=C(CN1CCN(C(=O)C2CCCO2)CC1)Nc1ccc(Cl)cc1 (stereo unspecified) | 3 | 0 | 8 | -6 | -2 | nt | nt | nt
Cn1c(=O)n(C)c2cc(NC(=O)CSc3ccccc3)ccc21 | 5 | -1 | 0 | -4 | 0 | nt | nt | nt
CN1CC(=O)N2C(c3ccc(Cl)cc3)c3[nH]c4ccccc4c3C[C@H]2C1=O (stereo partly specified) | 3 | 7.2* | 44 | -2 | 2 | 18* | 43* | 0
O=C1[C@@H]2Cc3c([nH]c4ccccc34)C(c3cccc([N+](=O)[O-])c3)N2C(=O)CN1CCCO (stereo partly specified) | 1 | 96* | 5 | -1 | 1 | 95* | -1 | 93*
